Source: ChEMBL document CHEMBL5338825, “Structure-Based Discovery of Inhibitors of the SARS-CoV-2 Nsp14 N7-Methyltransferase” (J Med Chem, 2023)
Calls of active or inactive are those of the source. No cut-off for these calls is given here.

How the values were obtained:
[1] = target: Replicase polyprotein 1ab (Severe acute respiratory syndrome coronavirus 2, UniProt P0DTD1); assay: Inhibition of N-terminal 6His/SUMO-tagged SARS-CoV-2 NSP14 expressed in Escherichia coli Rosetta 2 (DE3) PlysS cells using 5'GpppACCCCCCCCC-Biotin 3' and 3H-SAM as substrates incubated for 30 mins by TopCount scintillation proximity assay
[2] = target: Replicase polyprotein 1ab (Severe acute respiratory syndrome coronavirus 2) (UniProt P0DTD1); assay: Inhibition of N-terminal 6His/SUMO-tagged SARS-CoV-2 NSP14 expressed in Escherichia coli Rosetta 2 (DE3) PlysS cells using 5'GpppACCCCCCCCC-Biotin 3' and 3H-SAM as substrates at 100 uM incubated for 30 mins by TopCount scintillation proximity assay relative to control
[3] = target: Replicase polyprotein 1ab (Severe acute respiratory syndrome coronavirus 2) (UniProt P0DTD1); assay: Reversible binding affinity to Cys387 of N-terminal 6His/SUMO-tagged SARS-CoV-2 NSP14 expressed in Escherichia coli Rosetta 2 (DE3) PlysS cells using 5'GpppACCCCCCCCC-Biotin 3' and 3H-SAM as substrates incubated for 2 hrs by mass spectrometry analysis
Summary of the method: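 Nsp14 incubated with 20-fold molar excess of compound for 2 h at 20 °C, then taken into 0.1% formic acid. Separated by HPLC on a 5–95% acetonitrile/water gradient and analysed by ESI time-of-flight MS for protein mass shift.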

[4] = target: Replicase polyprotein 1ab (Severe acute respiratory syndrome coronavirus 2) (UniProt P0DTD1); assay: Reversible covalent inhibition of N-terminal 6His/SUMO-tagged SARS-CoV-2 NSP14 expressed in Escherichia coli Rosetta 2 (DE3) PlysS cells using 5'GpppACCCCCCCCC-Biotin 3' and 3H-SAM as substrates at 10 fold IC50 concentration incubated for 60 mins by rapid dilution method
Summary of the method: (§1)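 Jump dilution: Nsp14 at 100-fold its assay concentration (assay level 1.5 nM) preincubated with compound for 1 h at room temperature. Then diluted 100-fold into assay buffer containing RNA substrate and SAM, and recovery of methyltransferase activity monitored.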

[5] = target: Histone-lysine N-methyltransferase EHMT2 (Homo sapiens, UniProt Q96KQ7); assay: Inhibition of human G9a using biotin-tagged Histone H3 and 3H-SAM as substrate incubated for 1 hrs by TopCount scintillation proximity assay
Summary of the method: (§2)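 Radiometric concentration–response for IC50, run on panel methyltransferases showing more than 50% inhibition at a 10 μM screen. Triplicate.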

[6] = target: Histone-lysine N-methyltransferase EHMT1 (Homo sapiens, UniProt Q9H9B1); assay: Inhibition of human GLP using biotin-tagged Histone H3 and 3H-SAM as substrate incubated for 1 hrs by TopCount scintillation proximity assay; summary of the method: as §2
Sequence of Histone-lysine N-methyltransferase EHMT1 (Q9H9B1 whole entry): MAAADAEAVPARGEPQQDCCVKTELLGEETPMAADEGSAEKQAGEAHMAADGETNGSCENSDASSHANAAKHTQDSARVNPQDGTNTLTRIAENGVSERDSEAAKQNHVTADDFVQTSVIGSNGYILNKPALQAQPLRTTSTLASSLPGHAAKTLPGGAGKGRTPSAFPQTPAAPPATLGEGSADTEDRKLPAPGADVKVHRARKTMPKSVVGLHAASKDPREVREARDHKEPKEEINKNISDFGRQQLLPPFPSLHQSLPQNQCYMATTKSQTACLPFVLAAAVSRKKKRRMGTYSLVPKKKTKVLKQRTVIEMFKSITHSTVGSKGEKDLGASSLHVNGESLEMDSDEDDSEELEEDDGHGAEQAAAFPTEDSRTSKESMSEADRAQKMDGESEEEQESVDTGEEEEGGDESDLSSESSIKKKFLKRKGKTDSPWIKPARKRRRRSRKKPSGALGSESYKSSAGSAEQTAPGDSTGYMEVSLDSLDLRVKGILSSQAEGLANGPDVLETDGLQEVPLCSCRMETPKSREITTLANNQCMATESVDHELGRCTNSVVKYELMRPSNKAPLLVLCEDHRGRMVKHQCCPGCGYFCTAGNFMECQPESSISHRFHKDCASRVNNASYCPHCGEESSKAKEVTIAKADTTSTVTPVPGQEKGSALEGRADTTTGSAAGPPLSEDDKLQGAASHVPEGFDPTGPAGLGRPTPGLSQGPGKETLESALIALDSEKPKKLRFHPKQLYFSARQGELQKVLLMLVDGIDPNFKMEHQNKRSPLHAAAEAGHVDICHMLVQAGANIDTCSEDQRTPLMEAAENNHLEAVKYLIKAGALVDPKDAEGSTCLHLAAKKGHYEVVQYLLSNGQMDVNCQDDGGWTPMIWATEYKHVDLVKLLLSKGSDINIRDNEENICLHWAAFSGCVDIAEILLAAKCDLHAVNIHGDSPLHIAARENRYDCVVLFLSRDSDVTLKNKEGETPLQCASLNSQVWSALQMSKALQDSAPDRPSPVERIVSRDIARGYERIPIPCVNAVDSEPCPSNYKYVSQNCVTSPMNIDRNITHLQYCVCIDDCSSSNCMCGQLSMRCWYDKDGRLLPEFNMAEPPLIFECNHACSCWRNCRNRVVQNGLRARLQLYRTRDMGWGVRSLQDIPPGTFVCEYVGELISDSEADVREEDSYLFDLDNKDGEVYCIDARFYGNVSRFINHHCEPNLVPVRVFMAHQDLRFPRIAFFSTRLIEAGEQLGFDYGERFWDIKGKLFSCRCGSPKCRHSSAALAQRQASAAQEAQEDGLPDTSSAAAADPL

[7] = Aggregation property of the compound in KPi buffer at pH 7.0 assessed as formation of colloid-like particles at 3.8 uM by dynamic light scattering analysis; format: physicochemical; conditions: pH 7, 3.8 µM
Summary of the method: (§3)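 Compounds diluted as 8-point half-log series in filtered 50 mM KPi, pH 7.0, with 1% v/v DMSO final. Particles detected by dynamic light scattering, triplicate at each concentration. CAC taken as the intersection of separate nonlinear fits to aggregating (>10^6 scattering intensity) and non-aggregating data.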

Bacteria [8] = assay: Inhibition of beta-lactamase AmpC (unknown origin) at 3.8 uM pre-incubated with compound for 5 mins followed by substrate addition and measured after 1.5 mins by absorbance based plate reader analysis; conditions: time 6.5 min
Summary of the method: (§4)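 AmpC at 2 nM preincubated 5 min with compound at room temperature in 50 mM KPi, pH 7.0, with 1% v/v DMSO. Started with 50 μM CENTA (read at 405 nm) or 50 μM nitrocefin (read at 490 nm), monitored 1 min 30 s. Initial rate taken as % of DMSO control. Top concentration in triplicate; eight-point half-log curves in triplicate where inhibition exceeded 40%.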

Homo sapiens [9] = organism: Homo sapiens; assay: Inhibition of MDH (unknown origin) using oxaloacetic acid as substrate at 3.8 uM preincubated with compound for 5 mins followed by substrate addition and measured after 1.5 min in the presence of NADH by absorbance based plate reader analysis; conditions: time 6.5 min
Summary of the method: (§5)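 MDH assay at room temperature in 50 mM KPi, pH 7.0, with 1% v/v DMSO final. Compound preincubated 5 min with 2 nM enzyme. Reaction started with 200 μM NADH plus 200 μM oxaloacetic acid, and absorbance followed at 340 nm for 1 min 30 s. Initial rate divided by the DMSO control rate. Single top concentration in triplicate; eight-point half-log curves in triplicate where inhibition exceeded 40%.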

Homo sapiens [10] = organism: Homo sapiens; assay: Inhibition of MDH (unknown origin) using oxaloacetic acid as substrate at 3.8 uM preincubated with compound for 5 mins followed by substrate addition and measured after 1.5 min in the presence of NADH and 0.01% Triton-X 100 by absorbance based plate reader analysis; conditions: time 6.5 min
Summary of the method: (§6)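 Detergent-reversal MDH assay: 50 mM KPi, pH 7.0, with 1% v/v DMSO and 0.01% v/v Triton X-100. Enzyme at 2 nM preincubated 5 min with compound, then started with 200 μM NADH plus 200 μM oxaloacetate. A340 read for 1 min 30 s, rate normalised to DMSO control. Eight-point half-log curves in triplicate.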

Bacteria [11] = assay: Inhibition of beta-lactamase AmpC (unknown origin) at 3.8 uM pre-incubated with compound for 5 mins followed by substrate addition and measured after 1.5 mins in the presence of 0.01% Triton-X 100 by absorbance based plate reader analysis
Summary of the method: (§7)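 AmpC detergent-reversal assay: 50 mM KPi, pH 7.0, with 1% v/v DMSO and 0.01% v/v Triton X-100. Enzyme at 2 nM preincubated 5 min with compound, then 50 μM CENTA (405 nm) or nitrocefin (490 nm) added. Absorbance followed for 1 min 30 s and rate normalised to DMSO. Eight-point half-log curves in triplicate.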

Bacteria [12] = assay: Inhibition of beta-lactamase AmpC (unknown origin) pre-incubated with compound for 5 mins followed by substrate addition and measured after 1.5 mins by absorbance based plate reader analysis; conditions: time 6.5 min; summary of the method: as §4
[13] = target: Replicase polyprotein 1ab (Severe acute respiratory syndrome coronavirus 2) (UniProt P0DTD1); assay: Non-covalent inhibition of N-terminal 6His/SUMO-tagged SARS-CoV-2 NSP14 expressed in Escherichia coli Rosetta 2 (DE3) PlysS cells using 5'GpppACCCCCCCCC-Biotin 3' and 3H-SAM as substrates at 10 fold IC50 concentration incubated for 60 mins by rapid dilution method; summary of the method: as §1
[14] = target: Replicase polyprotein 1ab (Severe acute respiratory syndrome coronavirus 2) (UniProt P0DTD1); assay: Competitive inhibition of N-terminal 6His/SUMO-tagged SARS-CoV-2 NSP14 expressed in Escherichia coli Rosetta 2 (DE3) PlysS cells using 5'GpppACCCCCCCCC-Biotin 3' and 3H-SAM as substrates at increasing concentration incubated for 30 mins by TopCount scintillation proximity assay
Summary of the method: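 Competition pattern read from IC50 shifts. […] Separately, SAM fixed at 1.25 μM (5× Km) with RNA varied up to 0.5 μM (10× Km). A linear rise of IC50 with substrate concentration was taken as competitive inhibition.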

[15] = target: Histone-lysine N-methyltransferase SUV39H1 (Homo sapiens) (UniProt O43463); assay: Inhibition of human SUV39H1 using Biotin-tagged histone H3 and 3H-SAM as substrate at 6 uM incubated for 1 hrs by TopCount scintillation proximity assay relative to control
[16] = target: T1, Histone-lysine N-methyltransferase, H3 lysine-79 specific (Homo sapiens, UniProt Q8TEK3); assay: Inhibition of human DOT1L using chicken nucleosome and 3H-SAM as substrate at 6 uM incubated for 1 hrs by TopCount scintillation proximity assay relative to control
[17] = target: Histone-lysine N-methyltransferase SMYD3 (Homo sapiens) (UniProt Q9H7B4); assay: Inhibition of human SMYD3 using biotin-tagged MAP3K2 and 3H-SAM as substrate at 6 uM incubated for 1 hrs by TopCount scintillation proximity assay relative to control
Sequence of Histone-lysine N-methyltransferase SMYD3 (Homo sapiens) (Q9H7B4 whole entry): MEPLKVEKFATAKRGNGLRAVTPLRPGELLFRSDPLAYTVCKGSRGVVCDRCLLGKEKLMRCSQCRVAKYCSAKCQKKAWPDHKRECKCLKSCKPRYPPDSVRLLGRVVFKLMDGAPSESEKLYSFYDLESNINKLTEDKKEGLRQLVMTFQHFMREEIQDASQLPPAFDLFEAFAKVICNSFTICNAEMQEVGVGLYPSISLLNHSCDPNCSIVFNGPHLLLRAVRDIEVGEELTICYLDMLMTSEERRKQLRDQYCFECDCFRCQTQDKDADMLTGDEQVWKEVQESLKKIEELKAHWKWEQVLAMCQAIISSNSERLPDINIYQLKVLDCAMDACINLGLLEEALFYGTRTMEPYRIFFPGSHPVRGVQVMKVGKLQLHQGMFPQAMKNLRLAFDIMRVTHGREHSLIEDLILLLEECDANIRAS

[18] = target: RNA 5'-monophosphate methyltransferase (Homo sapiens) (UniProt Q7Z5W3); assay: Inhibition of human BCDIN3D using biotin-tagged microRNA-145 and 3H-SAM as substrate at 6 uM incubated for 1 hrs by TopCount scintillation proximity assay relative to control
[19] = target: T2, Protein arginine N-methyltransferase 3 (Homo sapiens, UniProt O60678); assay: Inhibition of human PRMT3 using biotin-tagged Histone H4 and 3H-SAM as substrate at 6 uM incubated for 1 hrs by TopCount scintillation proximity assay relative to control
Target sequence in this assay (O60678 2-531 limits assumed): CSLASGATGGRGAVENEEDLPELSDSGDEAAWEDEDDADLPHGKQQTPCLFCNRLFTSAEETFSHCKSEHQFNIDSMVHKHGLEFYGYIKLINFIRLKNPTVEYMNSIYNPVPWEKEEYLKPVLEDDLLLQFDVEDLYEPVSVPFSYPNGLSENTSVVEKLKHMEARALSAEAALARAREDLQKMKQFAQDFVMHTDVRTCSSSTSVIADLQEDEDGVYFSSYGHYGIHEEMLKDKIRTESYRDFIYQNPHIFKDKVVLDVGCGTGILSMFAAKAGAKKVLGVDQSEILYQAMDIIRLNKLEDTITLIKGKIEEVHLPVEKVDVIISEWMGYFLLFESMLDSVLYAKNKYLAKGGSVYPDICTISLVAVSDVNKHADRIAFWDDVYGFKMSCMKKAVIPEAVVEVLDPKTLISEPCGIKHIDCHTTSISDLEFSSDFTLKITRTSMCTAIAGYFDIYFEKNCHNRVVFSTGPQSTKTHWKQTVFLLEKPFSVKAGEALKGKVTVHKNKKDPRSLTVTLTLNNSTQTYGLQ

[20] = target: Protein arginine N-methyltransferase 9 (Homo sapiens) (UniProt Q6P2P2); assay: Inhibition of human PRMT9 using biotin-tagged SAP145 and 3H-SAM as substrate at 6 uM incubated for 1 hrs by TopCount scintillation proximity assay relative to control
Sequence of Protein arginine N-methyltransferase 9 (Homo sapiens) (Q6P2P2 whole entry): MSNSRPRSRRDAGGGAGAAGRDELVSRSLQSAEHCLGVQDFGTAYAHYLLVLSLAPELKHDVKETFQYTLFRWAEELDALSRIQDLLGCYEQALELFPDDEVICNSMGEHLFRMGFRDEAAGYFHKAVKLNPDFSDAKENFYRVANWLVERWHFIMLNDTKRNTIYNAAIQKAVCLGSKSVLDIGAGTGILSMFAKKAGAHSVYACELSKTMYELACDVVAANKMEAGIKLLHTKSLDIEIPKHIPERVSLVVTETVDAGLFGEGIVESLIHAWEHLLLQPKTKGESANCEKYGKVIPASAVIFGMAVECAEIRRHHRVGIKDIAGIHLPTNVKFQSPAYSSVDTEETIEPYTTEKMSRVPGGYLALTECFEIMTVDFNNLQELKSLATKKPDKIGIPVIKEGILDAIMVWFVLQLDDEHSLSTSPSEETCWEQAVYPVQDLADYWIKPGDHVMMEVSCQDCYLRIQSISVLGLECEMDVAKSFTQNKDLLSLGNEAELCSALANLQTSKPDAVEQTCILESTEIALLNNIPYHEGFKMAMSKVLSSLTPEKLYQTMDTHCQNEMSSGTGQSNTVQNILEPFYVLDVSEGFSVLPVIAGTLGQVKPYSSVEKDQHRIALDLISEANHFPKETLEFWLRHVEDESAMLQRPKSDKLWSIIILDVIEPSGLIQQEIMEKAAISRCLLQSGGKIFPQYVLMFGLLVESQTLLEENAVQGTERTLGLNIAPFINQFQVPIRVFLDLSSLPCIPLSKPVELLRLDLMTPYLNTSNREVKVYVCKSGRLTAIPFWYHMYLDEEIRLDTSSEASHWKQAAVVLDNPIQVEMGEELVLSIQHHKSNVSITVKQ

[21] = target: T3, Protein arginine N-methyltransferase 1 (Homo sapiens, UniProt Q99873); assay: Inhibition of human PRMT1 using biotin-tagged Histone H4 and 3H-SAM as substrate at 6 uM incubated for 1 hrs by TopCount scintillation proximity assay relative to control
[22] = target: T4, Histone-lysine N-methyltransferase 2A (Homo sapiens, UniProt Q03164); assay: Inhibition of human MLL1 using biotin-tagged Histone H3 and 3H-SAM as substrate at 6 uM incubated for 1 hrs by TopCount scintillation proximity assay relative to control
[23] = target: Histone-lysine N-methyltransferase EHMT1 (Homo sapiens) (UniProt Q9H9B1); assay: Inhibition of human GLP using biotin-tagged Histone H3 and 3H-SAM as substrate at 6 uM incubated for 1 hrs by TopCount scintillation proximity assay relative to control
[24] = target: Histone-lysine N-methyltransferase SUV39H1 (Homo sapiens, UniProt O43463); assay: Inhibition of human SUV39H1 using Biotin-tagged histone H3 and 3H-SAM as substrate incubated for 1 hrs by TopCount scintillation proximity assay
Summary of the method: (§8)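 Radiometric human methyltransferase assay. Enzymes showing >50% inhibition at a 10 μM single-point screen went on to concentration–response in triplicate to derive IC50.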

[25] = target: T1, Histone-lysine N-methyltransferase, H3 lysine-79 specific; assay: Inhibition of human DOT1L using chicken nucleosome and 3H-SAM as substrate incubated for 1 hrs by TopCount scintillation proximity assay; summary of the method: as §2
[26] = target: Histone-lysine N-methyltransferase SMYD3 (Homo sapiens, UniProt Q9H7B4); assay: Inhibition of human SMYD3 using biotin-tagged MAP3K2 and 3H-SAM as substrate incubated for 1 hrs by TopCount scintillation proximity assay; summary of the method: as §8
Sequence of Histone-lysine N-methyltransferase SMYD3 (Q9H7B4 whole entry): as the sequence (Q9H7B4 whole entry) above

[27] = target: RNA 5'-monophosphate methyltransferase (Homo sapiens, UniProt Q7Z5W3); assay: Inhibition of human BCDIN3D using biotin-tagged microRNA-145 and 3H-SAM as substrate incubated for 1 hrs by TopCount scintillation proximity assay; summary of the method: as §2
[28] = target: T2, Protein arginine N-methyltransferase 3; assay: Inhibition of human PRMT3 using biotin-tagged Histone H4 and 3H-SAM as substrate incubated for 1 hrs by TopCount scintillation proximity assay; summary of the method: as §2
Target sequence in this assay (O60678 whole entry): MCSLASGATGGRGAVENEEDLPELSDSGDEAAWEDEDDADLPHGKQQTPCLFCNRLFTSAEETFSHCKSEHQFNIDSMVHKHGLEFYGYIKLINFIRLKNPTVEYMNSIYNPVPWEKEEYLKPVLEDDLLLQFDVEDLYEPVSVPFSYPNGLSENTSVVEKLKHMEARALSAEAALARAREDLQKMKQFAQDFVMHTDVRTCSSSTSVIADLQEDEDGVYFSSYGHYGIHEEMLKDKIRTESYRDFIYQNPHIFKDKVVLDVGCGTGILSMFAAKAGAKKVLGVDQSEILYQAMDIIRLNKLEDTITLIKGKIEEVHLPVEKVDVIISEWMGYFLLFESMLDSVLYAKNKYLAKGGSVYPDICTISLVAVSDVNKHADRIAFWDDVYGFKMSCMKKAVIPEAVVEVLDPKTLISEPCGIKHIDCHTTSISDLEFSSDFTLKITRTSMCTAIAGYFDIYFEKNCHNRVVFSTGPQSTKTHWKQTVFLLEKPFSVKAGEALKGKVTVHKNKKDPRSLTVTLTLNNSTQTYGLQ

[29] = target: Protein arginine N-methyltransferase 9 (Homo sapiens, UniProt Q6P2P2); assay: Inhibition of human PRMT9 using biotin-tagged SAP145 and 3H-SAM as substrate incubated for 1 hrs by TopCount scintillation proximity assay; summary of the method: as §2
Sequence of Protein arginine N-methyltransferase 9 (Q6P2P2 whole entry): as the sequence (Q6P2P2 whole entry) above

[30] = target: T3, Protein arginine N-methyltransferase 1; assay: Inhibition of human PRMT1 using biotin-tagged Histone H4 and 3H-SAM as substrate incubated for 1 hrs by TopCount scintillation proximity assay; summary of the method: as §2
[31] = target: T4, Histone-lysine N-methyltransferase 2A; assay: Inhibition of human MLL1 using biotin-tagged Histone H3 and 3H-SAM as substrate incubated for 1 hrs by TopCount scintillation proximity assay; summary of the method: as §2
Homo sapiens [32] = organism: Homo sapiens; assay: Inhibition of MDH (unknown origin) using oxaloacetic acid as substrate preincubated with compound for 5 mins followed by substrate addition and measured after 1.5 min in the presence of NADH by absorbance based plate reader analysis; conditions: time 6.5 min; summary of the method: as §5
[33] = Aggregation property of the compound in KPi buffer at pH 7.0 assessed as formation of colloid-like particles by dynamic light scattering analysis; format: physicochemical; summary of the method: as §3
Homo sapiens [34] = organism: Homo sapiens; assay: Inhibition of MDH (unknown origin) using oxaloacetic acid as substrate preincubated with compound for 5 mins followed by substrate addition and measured after 1.5 min in the presence of NADH and 0.01% Triton-X 100 by absorbance based plate reader analysis; conditions: time 6.5 min; summary of the method: as §6
Bacteria [35] = assay: Inhibition of beta-lactamase AmpC (unknown origin) pre-incubated with compound for 5 mins followed by substrate addition and measured after 1.5 mins in the presence of 0.01% Triton-X 100 by absorbance based plate reader analysis; conditions: time 6.5 min; summary of the method: as §7

N#Cc1ccc(NC(=O)c2cc(C=O)n3c2CCCC3)c2cc(O)ccc12
IC50 [1]: 8 µM
inhibition [2]: > 50%
Activity [3]: Active
inhibition [4]: Active
IC50 [5]: 30 µM
IC50 [6]: 14 µM
Activity [7]: Active
inhibition (Bacteria [8]): Active
inhibition (Homo sapiens [9]): Active
inhibition (Homo sapiens [10]): inactive
inhibition (Bacteria [11]): inactive

O=C(COC(=O)c1cc(-c2ccoc2)n[nH]1)Nc1ccc(Br)cc1
inhibition (Bacteria [12]): inactive
inhibition [13]: Active
IC50 [1]: 2.2 µM
inhibition [14]: Active
inhibition [15]: > 50%
inhibition [16]: > 50%
inhibition [17]: > 50%
inhibition [18]: > 50%
inhibition [19]: > 50%
inhibition [20]: > 50%
inhibition [21]: > 50%
inhibition [22]: > 50%
inhibition [23]: > 50%
IC50 [6]: 26 µM
IC50 [24]: 4 µM
IC50 [25]: 7 µM
IC50 [26]: 8 µM
IC50 [27]: 11 µM
IC50 [28]: 11 µM
IC50 [29]: 11 µM
IC50 [30]: 15 µM
IC50 [31]: 16 µM
inhibition (Homo sapiens [32]): Active
Activity [33]: Active
inhibition (Homo sapiens [34]): inactive
inhibition (Bacteria [35]): inactive
